Results of several laboratories.
Lines come from different studies, so protocols differ.
ALDH1A1: Aldehyde dehydrogenase 1A1 (ALDH1A1, Homo sapiens, UniProt P00352)
ALOX15: Polyunsaturated fatty acid lipoxygenase ALOX15 (ALOX15, Homo sapiens, UniProt P16050)

Structure (SMILES)	target	observed	mode	method	setting	quantity	result
COc1nc(-c2cccc(-c3ccccc3)c2C)ccc1CNCCNC(=O)CCCCCCCCCCC(=O)N1CCN(CCNC(=O)c2cc3c(=O)n4cccc(C)c4nc3n(CCc3cccs3)c2=N)CC1	Programmed cell death 1 ligand 1 (CD274, Homo sapiens, UniProt Q9NZQ7)	binding		BLI		Kd	0.452 µM
COc1nc2ccc(Br)cc2cc1[C@@H](c1ccccc1)[C@@](O)(CCN(C)C)c1cccc2ccccc12	ALDH1A1	enzyme activity	inhibitor	fluorescence		IC50	< 10 µM
NC/C(=C\F)COc1cccc(Cn2c(=S)[nH]c(=O)c3[nH]cnc32)c1	Thyroid peroxidase (Homo sapiens, UniProt P07202)	enzyme activity	inhibitor			IC50	13 µM
[C-]#[N+]CCOCCOc1ccc2c(-c3ccccc3C(=O)OCC)c3ccc(=O)cc-3oc2c1	ALOX15	enzyme activity	inhibitor	absorbance		IC50	20.8 µM
COC(=O)C(C)n1nc(Cn2cc3cc(OCCF)c(Cl)cc3n2)c2ccccc2c1=O (racemic)	Sphingosine 1-phosphate receptor 1 (S1PR1, Homo sapiens, UniProt P21453)	ligand displacement		radioligand	cell membranes	IC50	> 1 µM
O=C1OC2(c3ccc(O)cc3Oc3cc(O)ccc32)c2ccccc21	ALOX15	enzyme activity	inhibitor	absorbance		IC50	44.8 µM
CC(=O)N[C@H]1[C@H](O[C@H]2[C@H](O)[C@@H](NC(C)=O)C(O)O[C@@H]2CO)O[C@H](CO)[C@@H](O[C@@H]2O[C@H](CO)[C@@H](O)[C@H](O)[C@H]2NC(C)=O)[C@@H]1O (some centres unmarked)	MB (Equus caballus, UniProt P68082)	binding				Kd	~346 µM
O=c1[nH]c(=O)c(Cc2cccc(C(F)(F)F)c2)c([C@H]2CC[C@H](c3ccccc3)CC2)[nH]1	Solute carrier family 22 member 1 (SLC22A1, Homo sapiens, UniProt O15245)	transporter uptake	inhibitor			IC50	> 1 µM
CNC(=O)[C@H](Cc1c[nH]c2ccccc12)NC(=O)[C@@H](CC(=O)NO)CC(C)C	Matrilysin (MMP7, Homo sapiens, UniProt P09237)	enzyme activity	inhibitor			IC50	0.00294 µM
OC[C@H]1O[C@@H](Oc2ccc(O)c3cccc(O)c23)[C@H](O)[C@@H](O)[C@@H]1O	ALDH1A1	enzyme activity	inhibitor	fluorescence		IC50	< 10 µM
OC[C@H]1OC(O)[C@H](O)[C@@H](O)[C@@H]1O (some centres unmarked)	Spliceosome RNA helicase DDX39B (DDX39B, Homo sapiens, UniProt Q13838)	binding		MST		Kd	1860 µM
